Source: PubChem BioAssay
In the library only some 3.5% were active in any assay of this set; here they are far more common.
ERAP1 inh = ERAP1 (human) enzyme inhibition. AID 652197. recombinant ERAP1, Leu-AMC fluorescence, 60 min. actives 0.15% (n = 340,000). inhibition, % at 10.7 µM;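 active means mean replicate inhibition of at least 30%, or all replicates individually reaching that 30% level; inactive means mean below 30% and not every replicate reaching it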
Target sequence (Q9NZ08 whole entry, looked up): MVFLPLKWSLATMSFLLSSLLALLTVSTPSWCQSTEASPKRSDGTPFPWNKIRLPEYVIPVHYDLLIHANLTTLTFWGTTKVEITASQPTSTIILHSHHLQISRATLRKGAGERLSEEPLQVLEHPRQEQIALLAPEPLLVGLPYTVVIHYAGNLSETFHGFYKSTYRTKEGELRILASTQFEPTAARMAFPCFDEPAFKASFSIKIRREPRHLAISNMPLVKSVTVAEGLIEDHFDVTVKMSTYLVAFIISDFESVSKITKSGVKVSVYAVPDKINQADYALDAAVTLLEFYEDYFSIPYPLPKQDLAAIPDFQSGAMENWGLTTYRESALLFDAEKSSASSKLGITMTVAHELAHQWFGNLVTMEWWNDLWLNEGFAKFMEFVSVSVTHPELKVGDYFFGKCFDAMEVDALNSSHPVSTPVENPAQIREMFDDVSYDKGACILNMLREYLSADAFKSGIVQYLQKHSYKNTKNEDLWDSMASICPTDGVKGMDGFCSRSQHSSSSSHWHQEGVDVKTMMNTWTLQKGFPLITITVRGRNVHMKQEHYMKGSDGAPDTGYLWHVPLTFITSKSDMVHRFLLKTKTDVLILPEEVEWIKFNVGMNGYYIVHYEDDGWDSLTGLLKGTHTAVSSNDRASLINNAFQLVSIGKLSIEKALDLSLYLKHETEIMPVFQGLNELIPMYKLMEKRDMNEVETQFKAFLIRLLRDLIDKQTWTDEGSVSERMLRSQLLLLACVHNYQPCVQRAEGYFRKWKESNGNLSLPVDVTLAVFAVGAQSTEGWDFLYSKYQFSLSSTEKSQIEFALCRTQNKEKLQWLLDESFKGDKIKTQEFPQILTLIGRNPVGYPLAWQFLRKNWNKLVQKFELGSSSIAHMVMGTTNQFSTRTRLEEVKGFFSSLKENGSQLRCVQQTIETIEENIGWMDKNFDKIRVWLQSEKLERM
PGC1a acetyl inh = lowers PGC1a acetylation signal in U2OS cells | AlphaScreen anti-acetyl-lysine; with virally co-expressed GCN5 acetyltransferase | inhibition, % at 15.6 µM | actives 0.17% (n = 350,000);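 active means every replicate shows inhibition of at least 40%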
Env fusion inh = inhibitors of HIV Env-mediated cell fusion. HeLa-JRFL Env/CEM21 cell fusion, luciferase. inhibition, % at 12.3 µM. actives 1.1% (n = 360,000);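 active means mean replicate inhibition score of at least 50 and every replicate individually at or above 50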
Cneo AK release = causes C. neoformans cell lysis; adenylate kinase release luminescence, 4 h; normalised: neutral wells 0, clomiphene wells 100; lysis activity, % at 15 µM; actives 0.2% (n = 360,000);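 active means mean lysis activity across replicates of at least 80%, whatever share of replicates individually reach that level; inactive means mean lysis activity below 80%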
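Assay system: Cryptococcus neoformans yeast cells / Dosing: single-point compound dose / Timing: 4 h at 37 °C static, read 1 h later / Measured by: luminescence of released adenylate kinase using an AK detection reagent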
Ecoli rRNA inh = inhibitors of bacterial rRNA selective over humanized ribosomes; E. coli WT GFP vs humanized-ribosome RFP mutants, fluorescence, 24 h; stronger effect = lower value; DMSO median 0, no signal -100; GFP signal change (wild-type ribosome), % (test concentration not listed); actives 1.6% (n = 350,000); AID 720706;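 active means significant combined selectivity score with lowered wild-type GFP, culture density cut under 30%, mutant RFP and density less affected; inactive means any of these conditions unmet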
FGF22 binding-1 = binders of recombinant human FGF22 by thermal shift; Q9HCT0; activity (Tm shift, normalised), % at 9.99 µM; SYPRO orange fluorescence; percent of sucrose octasulfate shift, DMSO zero; actives 1.5% (n = 340,000);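 active means mean Tm shift, scaled 0 neutral to 100 positive control, at about 1.3% or above, every replicate too, limit read from the data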
FGF22 binding-2 = binds human FGF22 shifting its melting temperature. shares compounds with FGF22 binding-1. recombinant FGF22 thermal shift, SYPRO orange fluorescence. thermal shift activity, °C (ΔTm) at 38 µM. actives 2% (n = 1,000). AID 720646;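 active means fitted rise in melting shift crosses a set limit at or below the top valid dose tested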
SYPRO no-protein = compound-only SYPRO artifact for FGF22 binders. actives 2% (n = 1,000). AID 743019. shares compounds with FGF22 binding-1. AC50, µM (doses to about 38 µM). compound-only SYPRO orange thermal shift counter-screen, no protein;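 active means rising signal whose fitted curve reaches the 0.54 level within the top valid dose, showing a melting point, actives reach about 13 µM in these data; inactive means the rest, including activity in the opposite direction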; further: value is where the raw curve crosses a fixed level and not half-maximal
Each line names hits and unclear results; the compound was inactive in the other large screens (follow-up assays come after a bar, where shown).

CN(C)c1nc(-c2ccccc2)ns1	none (no result: ERAP1 inh, PGC1a acetyl inh, Cneo AK release)
O=C(CNc1ccccc1OC(F)F)N1CCc2ccccc21	FGF22 binding-1 1.4 (no result: PGC1a acetyl inh, Cneo AK release) | FGF22 binding-2 inactive | SYPRO no-protein inactive
O=C(Nc1cccnc1)c1ccc(NS(=O)(=O)c2cccc([N+](=O)[O-])c2)cc1	FGF22 binding-1 1.8 (no result: ERAP1 inh, Cneo AK release) | FGF22 binding-2 inactive | SYPRO no-protein inactive
Cc1ccc(CN2CCNC(=O)C2CC(=O)N(C)C2CCCCC2)cc1 (stereo unspecified)	FGF22 binding-1 1.5 | FGF22 binding-2 inactive | SYPRO no-protein inactive
COc1ccc2o/c(=N\O)c(C(=O)Nc3ccc(C)cc3)cc2c1	FGF22 binding-1 2.3 (no result: PGC1a acetyl inh, Cneo AK release) | FGF22 binding-2 inactive | SYPRO no-protein inactive
Cc1ccc(S(=O)(=O)Nc2cccc(S(=O)(=O)Nc3ccccc3C(=O)O)c2)c(C)c1	FGF22 binding-1 1.4 | FGF22 binding-2 inactive | SYPRO no-protein inactive
O=C(C[C@H]1CC[C@H]2[C@@H](COC[C@H](O)CN2C(=O)Nc2ccccc2)O1)NC1Cc2ccccc2C1	none (no result: Env fusion inh)
C/C=C/c1ccc2c(c1)O[C@@H](CN(C)C(=O)Nc1cc(F)ccc1F)[C@@H](C)CN([C@H](C)CO)S2(=O)=O	FGF22 binding-1 1.3 | FGF22 binding-2 inactive | SYPRO no-protein inactive
CCCC(=O)N1CCCC1(C)C(=O)Nc1ccc2nc(C)ccc2c1 (stereo unspecified)	none (no result: Env fusion inh)
CC(C)CC(=O)n1sc(NC(=O)c2ccccc2)nc1=O	FGF22 binding-1 2.5 (no result: Env fusion inh) | FGF22 binding-2 inactive | SYPRO no-protein inactive
CC(=O)c1ccc(OCCCC(=O)Nc2ccc(S(=O)(=O)N3CCOCC3)cc2)cc1	FGF22 binding-1 1.9 (no result: Cneo AK release) | FGF22 binding-2 inactive | SYPRO no-protein inactive
C[C@H](CO)N1C[C@H](C)[C@@H](CN(C)Cc2ccc(C(=O)O)cc2)Oc2cc(/C=C/c3ccccc3)ccc2S1(=O)=O	FGF22 binding-1 23 (no result: Ecoli rRNA inh) | FGF22 binding-2 inactive | SYPRO no-protein inactive
O=C(N/N=C\c1cccnc1)c1cc(-c2ccc(Cl)s2)[nH]n1	FGF22 binding-1 1.3 (no result: PGC1a acetyl inh, Cneo AK release) | FGF22 binding-2 inactive | SYPRO no-protein inactive
Cc1ccc(N(C)S(=O)(=O)c2ccc(C)cc2)cc1	none (no result: ERAP1 inh, Ecoli rRNA inh, FGF22 binding-1)
N=c1oc2ccc3ccccc3c2cc1-c1nc(-c2ccccc2)cs1	none (no result: PGC1a acetyl inh)
C[C@@H]1CCCCO[C@@H](CN(C)S(C)(=O)=O)[C@H](C)CN([C@H](C)CO)C(=O)c2cc(NC(=O)Nc3cccc4ccccc34)ccc2O1	none
Cc1ccc(C(=O)Nc2ccc(Nc3ccccc3)cc2)c(Cl)c1	none
CCOC(=O)/C(=C\c1ccc(C)cc1)NC(=O)c1ccccc1	none (no result: PGC1a acetyl inh, Cneo AK release)
Cc1ccc(NC(=O)c2ccc(Cl)c(S(=O)(=O)NCC3CCCO3)c2)c(O)c1 (stereo unspecified)	FGF22 binding-1 30 | FGF22 binding-2 inactive | SYPRO no-protein inactive
CCCn1c(=O)[nH]c(=O)c2c1nc(-c1cccs1)n2CCOC	FGF22 binding-1 4.7 | FGF22 binding-2 inactive | SYPRO no-protein inactive
CC1Cc2ccccc2N1C(=O)c1ccc2snnc2c1 (stereo unspecified)	none (no result: Env fusion inh)
C=CCN(c1ccc(C(=O)Nc2ccc3c(c2)n(C)c(=O)n3C)cc1)S(C)(=O)=O	none
Cc1onc(-c2ccccc2)c1C(=O)Nc1ncc([N+](=O)[O-])s1	Env fusion inh 72.4, FGF22 binding-1 1.9 (no result: PGC1a acetyl inh) | SYPRO no-protein inactive
CN1CCC(C)(C(=O)Nc2cccc3c2CCCC3)C1 (stereo unspecified)	FGF22 binding-1 19 (no result: Env fusion inh) | FGF22 binding-2 inactive | SYPRO no-protein inactive
CC(C)N(Cc1cnn(C)c1)C(=O)c1ccc(OC2CCN(Cc3ccccn3)CC2)cc1	none
Cc1cccc(NC(=O)Nc2ccc(S(N)(=O)=O)cc2)c1	FGF22 binding-1 1.7 | FGF22 binding-2 inactive | SYPRO no-protein 11µM
C[C@@H]1CN([C@@H](C)CO)C(=O)c2cc(NC(=O)Nc3cccc4ccccc34)ccc2O[C@@H](C)CCCCO[C@@H]1CN(C)CC1CCCCC1	none
